ChEMBL document CHEMBL1145837, “Design and synthesis of 4,6-di-tert-butyl-2,3-dihydro-5-benzofuranols as a novel series of antiatherogenic antioxidants” (J Med Chem, 2003)

Tests used:
Oryctolagus cuniculus [1] = organism: Oryctolagus cuniculus; assay: Inhibition of LDL oxidation induced by cupric ions (CuSO4) at 10 uM expressed as % control.; type: functional
Procedure, shortened: (§1)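 Rabbit LDL (d 1.019–1.063 g/mL, sequential ultracentrifugation) at 200 μg/mL with compound at stated concentration, oxidized by soybean lipoxygenase type-IS or CuSO4 at 37 °C for 24 h in CO2 incubator. Read-out: TBARS and LDL fluorescence by gel permeation chromatography (0.1 M NaCl, 0.05 M Tris pH 7.4); expressed as % of control; duplicate or more.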

[2] = Inhibition of MCLA chemiluminescence generated by autoxidation of linoleic acid
Procedure, shortened: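 Linoleic acid peroxyl radicals from autoxidation of 1 mM linoleic acid in 1-butanol with 10 μM MCLA, 10 min at 37 °C under air; quenching measured as change in MCLA chemiluminescence after compound addition; IC50 derived; duplicate or more.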

[3] = target: T1, Seed linoleate 13S-lipoxygenase-1 (Glycine max) (UniProt P08170); assay: Inhibition of LDL oxidation induced by soybean lipoxygenase (SLO) at 5 uM expressed as % control.; type: functional; procedure, shortened: as §1
T1 sequence (whole entry): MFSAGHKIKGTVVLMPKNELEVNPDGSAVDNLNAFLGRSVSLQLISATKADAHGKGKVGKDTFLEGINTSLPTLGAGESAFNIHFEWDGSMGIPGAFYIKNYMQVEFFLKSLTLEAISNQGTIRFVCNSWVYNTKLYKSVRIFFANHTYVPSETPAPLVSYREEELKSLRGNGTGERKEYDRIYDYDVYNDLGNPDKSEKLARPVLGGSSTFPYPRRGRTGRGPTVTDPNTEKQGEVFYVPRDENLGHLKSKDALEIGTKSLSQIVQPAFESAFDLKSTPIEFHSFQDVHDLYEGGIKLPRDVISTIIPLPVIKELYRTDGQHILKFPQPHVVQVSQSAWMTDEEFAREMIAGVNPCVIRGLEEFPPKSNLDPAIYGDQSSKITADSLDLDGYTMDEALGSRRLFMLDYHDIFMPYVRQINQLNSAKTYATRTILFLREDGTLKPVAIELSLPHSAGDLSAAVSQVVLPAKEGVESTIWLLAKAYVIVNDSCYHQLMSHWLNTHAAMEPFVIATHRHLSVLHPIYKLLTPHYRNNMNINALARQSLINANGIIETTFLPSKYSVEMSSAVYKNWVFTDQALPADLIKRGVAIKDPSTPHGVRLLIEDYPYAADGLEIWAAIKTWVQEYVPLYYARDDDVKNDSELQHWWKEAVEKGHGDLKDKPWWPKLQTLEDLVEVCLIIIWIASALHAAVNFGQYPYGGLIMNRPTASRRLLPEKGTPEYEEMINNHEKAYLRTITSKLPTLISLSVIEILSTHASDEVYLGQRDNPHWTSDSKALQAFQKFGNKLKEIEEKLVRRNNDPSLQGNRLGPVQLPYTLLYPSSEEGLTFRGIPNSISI

Oryctolagus cuniculus [4] = assay: Distribution of compound into LDL lipoprotein fraction of WHHL Rabbit's plasma after oral administration; type: ADME, organism-based; conditions: in vivo
Procedure, shortened: (§2)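 WHHL rabbits given test compound orally (250 mg/kg) once daily for 9 days; at 24 h after final dose plasma lipoproteins isolated by Havel procedure, EtOAc-extracted, compound content per mg lipoprotein measured by reverse-phase HPLC. Mean ± range, n = 2.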

[5] = target: T1, Seed linoleate 13S-lipoxygenase-1 (Glycine max); assay: Inhibition of LDL oxidation induced by soybean lipoxygenase (SLO) at 0.5 uM expressed as % control.; type: functional; procedure, shortened: as §1
Oryctolagus cuniculus [6] = assay: Distribution of compound into HDL lipoprotein fraction of WHHL Rabbit's plasma after oral administration; type: ADME, organism-based; conditions: in vivo; procedure, shortened: as §2
Oryctolagus cuniculus [7] = organism: Oryctolagus cuniculus; assay: Inhibition of LDL oxidation induced by cupric ions (CuSO4) at 1 uM expressed as % control.; type: functional; procedure, shortened: as §1
Oryctolagus cuniculus [8] = assay: Distribution of compound into VLDL lipoprotein fraction of WHHL Rabbit's plasma after oral administration; type: ADME, organism-based; conditions: in vivo; procedure, shortened: as §2
Oryctolagus cuniculus [9] = assay: Distribution of compound into HDL lipoprotein fraction of WHHL Rabbit's plasma after oral administration; ND means not detected; type: ADME, organism-based; conditions: in vivo; procedure, shortened: as §2

Row | LDL oxidation remaining, % of control [3] [%] | LDL (Oryctolagus cuniculus [4]) [µg/mg] | LDL oxidation remaining, % of control [5] [%] | HDL (Oryctolagus cuniculus [6]) [µg/mg] | VLDL (Oryctolagus cuniculus [8]) [µg/mg] | HDL (Oryctolagus cuniculus [9]) | SMILES | LDL oxidation remaining, % of control (Oryctolagus cuniculus [1]) [%] | IC50 [2] [µM] | LDL oxidation remaining, % of control (Oryctolagus cuniculus [7]) [%]
1 | 4.6 | 28.6 | 60.9 | 2.98 | 119.25 |  | CCCCCC1(CCCCC)Cc2c(cc(C(C)(C)C)c(O)c2C(C)(C)C)O1 [BO-653] | 42 | 4.6 | 96
2 | 2.3 |  | 93.4 |  |  |  | CC(C)(C)c1cc2c(c(C(C)(C)C)c1O)CC1(CCCCCC1)O2 | 9 | 7.9 | 91
3 | 3.6 |  | 63.5 |  |  |  | CC(C)(C)c1cc2c(c(C(C)(C)C)c1O)CC(Cc1ccccc1)(Cc1ccccc1)O2 | 11 | 10.6 | 93
4 | 1.8 |  | 39.8 |  |  |  | CC1(C)Cc2c(cc(C(C)(C)C)c(O)c2C(C)(C)C)O1 | 10 | 6.7 | 56
5 | 0.5 | 11.04 | 51.5 | 3.22 | 57.07 |  | CCCCC1(CCCC)Cc2c(cc(C(C)(C)C)c(O)c2C(C)(C)C)O1 | 12 | 7.9 | 82
6 | 0 |  | 33.3 |  |  |  | CCCC1(CCC)Cc2c(cc(C(C)(C)C)c(O)c2C(C)(C)C)O1 | 13 | 4 | 87
7 | 7.1 | 9.34 | 91.5 |  | 25.64 | Not detected | CC(C)CCC1(CCC(C)C)Cc2c(cc(C(C)(C)C)c(O)c2C(C)(C)C)O1 | 23 | 5.7 | 78
8 | 4.7 |  | 71.8 |  |  |  | CC(C)(C)c1cc2c(c(C(C)(C)C)c1O)CC1(CCOCC1)O2 | 22 | 8.2 | 87
9 | 9 |  | 97.2 |  |  |  | CC(C)(C)c1cc2c(c(C(C)(C)C)c1O)CC1(CCCCCCC1)O2 | 22 | 9.4 | 92
10 | 2.7 |  | 75.5 |  |  |  | CCCCCCC1(CCCCCC)Cc2c(cc(C(C)(C)C)c(O)c2C(C)(C)C)O1 | 23 |  | 86
11 | 0 |  | 34.1 |  |  |  | CC(C)(C)c1cc2c(c(C(C)(C)C)c1O)CC1(CCCCC1)O2 | 16 | 9.3 | 77
12 | 0.4 |  | 46.2 |  |  |  | CC(C)(C)c1cc2c(c(C(C)(C)C)c1O)CC1(CCCC1)O2 | 12 | 6.6 | 85
13 | 6.9 |  | 36 |  |  |  | CC(C)(C)c1cc2c(c(C(C)(C)C)c1O)CCO2 | 11 | 7.2 | 53
14 | 18.5 |  | 88.4 |  |  |  | CCCCCCCC1(CCCCCCC)Cc2c(cc(C(C)(C)C)c(O)c2C(C)(C)C)O1 | 83 |  | 89
15 | 14 | 2.57 | 73.9 | 0.44 | 5.48 |  | CC(C)(Sc1cc(C(C)(C)C)c(O)c(C(C)(C)C)c1)Sc1cc(C(C)(C)C)c(O)c(C(C)(C)C)c1 [PROBUCOL] | 28 | 165 | 87
16 | 1.8 | 5.08 | 99 |  | 27.69 | Not detected | CC(C)(C)c1cc2c(c(C(C)(C)C)c1O)CC(C(C)(C)C)O2 (stereo unspecified) | 11 | 8.4 | 74
17 | 11.3 | 0.36 | 89.8 |  | 1.16 | Not detected | CCCCCCCCC1(CCCCCCCC)Cc2c(cc(C(C)(C)C)c(O)c2C(C)(C)C)O1 | 72 | 5.6 | 85
18 | 1.3 |  | 9.4 |  |  |  | CCC1(CC)Cc2c(cc(C(C)(C)C)c(O)c2C(C)(C)C)O1 | 10 | 4.3 | 77
